Converted amounts (≈) assume the structure as drawn.
What was measured:
PC-3 [1] = assay: Cytotoxicity against human PC3 cells assessed as reduction in cell viability after 48 hrs by ATPlite-based luminescent assay; settings: PC-3, 48 h
Procedure, shortened: (§1)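 Cells were grown […] with 10% FBS, glutamax, NEAA and pen/strep at 37 °C, 5% CO2. Media were DMEM for RPE-1, HepG2 and BJ (BJ plus 10 ng/ml bFGF), F-12K for PC3, and IMDM for K562/HL-60. Cells were seeded at 500 per well and dosed from DMSO at 12 concentrations, 40 µM to 1 nM, in triplicate. After 48 h, intracellular ATP was read by luminescence. ED50 was obtained by variable-slope nonlinear regression.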

HL-60 [2] = assay: Cytotoxicity against human HL60 cells assessed as reduction in cell viability after 48 hrs by ATPlite-based luminescent assay; settings: HL-60, 48 h; procedure, shortened: as §1
[3] = test system: Staphylococcus epidermidis; assay: Antibacterial activity against Staphylococcus epidermidis HK6966/08 clinical isolate after 24 hrs by microdilution assay; format: functional; settings: HK6966/08, 24 h
TERT-RPE1 [4] = assay: Induction of apoptosis in human RPE1 cells assessed as caspase 3/7 activity after 24 hrs by caspase-glo luminescent assay; format: cell-based; settings: RPE-1, 24 h
Procedure, shortened: (§2)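 Cells were seeded at 500 per well in their growth media and exposed to 12 concentrations from 40 µM to 1 nM, delivered from DMSO, in triplicate. After 24 h, caspase-3/7 activity was read by Caspase-Glo luminescence. Data were normalized and ED50 was fitted by variable-slope nonlinear regression.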

Escherichia coli [5] = assay: Antibacterial activity against Escherichia coli ATCC 8739 after 48 hrs by microdilution assay; format: functional; settings: ATCC 8739, 48 h
Procedure, shortened: (§3)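 Broth microdilution in Mueller-Hinton medium buffered to pH 7.4 (±0.2), with DMSO as diluent at no more than 2% final. Compounds were tested as 2-fold serial dilutions from 2000 to 0.488 µmol/l. The inoculum was 0.5 McFarland (1.5×10^8 cfu/ml). Plates were held at 37 °C and read visually at 24 and 48 h. MIC was taken as 95% growth inhibition versus control, determined twice in duplicate.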

Staphylococcus aureus [6] = assay: Antibacterial activity against methicillin-resistant Staphylococcus aureus HK5996/08 clinical isolate after 24 hrs by microdilution assay; format: functional; settings: HK5996/08, 24 h
BJ = assay: Cytotoxicity against human BJ cells assessed as reduction in cell viability after 48 hrs by ATPlite-based luminescent assay; procedure, shortened: as §1
PC-3 [7] = assay: Induction of apoptosis in human PC3 cells assessed as caspase 3/7 activity after 24 hrs by caspase-glo luminescent assay; format: cell-based; settings: PC-3, 24 h; procedure, shortened: as §2
Pseudomonas aeruginosa [8] = assay: Antibacterial activity against Pseudomonas aeruginosa ATCC 9027 after 24 hrs by microdilution assay; format: functional; settings: ATCC 9027, 24 h; procedure, shortened: as §3
K562 [9] = assay: Induction of apoptosis in human K562 cells assessed as caspase 3/7 activity after 24 hrs by caspase-glo luminescent assay; format: cell-based; settings: K562, 24 h; procedure, shortened: as §2
[10] = test system: Staphylococcus epidermidis; assay: Antibacterial activity against Staphylococcus epidermidis HK6966/08 clinical isolate after 48 hrs by microdilution assay; format: functional; settings: HK6966/08, 48 h
Staphylococcus aureus [11] = assay: Antibacterial activity against Staphylococcus aureus ATCC 6538 after 24 hrs by microdilution assay; format: functional; settings: ATCC 6538, 24 h
Staphylococcus aureus [12] = assay: Antibacterial activity against Staphylococcus aureus ATCC 6538 after 48 hrs by microdilution assay; format: functional; settings: ATCC 6538, 48 h
Enterococcus sp. [13] = assay: Antibacterial activity against Enterococcus sp. HK14365/08 clinical isolate after 48 hrs by microdilution assay; format: functional; settings: HK14365/08, 48 h
HepG2 [14] = assay: Cytotoxicity against human HepG2 cells assessed as reduction in cell viability after 48 hrs by ATPlite-based luminescent assay; settings: HepG2, 48 h; procedure, shortened: as §1
Enterococcus sp. [15] = assay: Antibacterial activity against Enterococcus sp. HK14365/08 clinical isolate after 24 hrs by microdilution assay; format: functional; settings: HK14365/08, 24 h
Klebsiella pneumoniae [16] = assay: Antibacterial activity against Klebsiella pneumoniae HK11750/08 clinical isolate after 48 hrs by microdilution assay; format: functional; settings: HK11750/08, 48 h
MCF7 = assay: Cytotoxicity against human MCF7 cells assessed as reduction in cell viability after 48 hrs by ATPlite-based luminescent assay; settings: MCF7, 48 h
Klebsiella pneumoniae [17] = assay: Antibacterial activity against Klebsiella pneumoniae HK14368/08 clinical isolate after 48 hrs by microdilution assay; format: functional; settings: HK14368/08, 48 h
Klebsiella pneumoniae [18] = assay: Antibacterial activity against Klebsiella pneumoniae HK14368/08 clinical isolate after 24 hrs by microdilution assay; format: functional; settings: HK14368/08, 24 h
Escherichia coli [19] = assay: Antibacterial activity against Escherichia coli ATCC 8739 after 24 hrs by microdilution assay; format: functional; settings: ATCC 8739, 24 h; procedure, shortened: as §3
Klebsiella pneumoniae [20] = assay: Antibacterial activity against Klebsiella pneumoniae HK11750/08 clinical isolate after 24 hrs by microdilution assay; format: functional; settings: HK11750/08, 24 h
Pseudomonas aeruginosa [21] = assay: Antibacterial activity against Pseudomonas aeruginosa ATCC 9027 after 48 hrs by microdilution assay; format: functional; settings: ATCC 9027, 48 h; procedure, shortened: as §3
HL-60 [22] = assay: Induction of apoptosis in human HL60 cells assessed as caspase 3/7 activity after 24 hrs by caspase-glo luminescent assay; format: cell-based; settings: HL-60, 24 h; procedure, shortened: as §2
Staphylococcus aureus [23] = assay: Antibacterial activity against methicillin-resistant Staphylococcus aureus HK5996/08 clinical isolate after 48 hrs by microdilution assay; format: functional; settings: HK5996/08, 48 h
K562 [24] = assay: Cytotoxicity against human K562 cells assessed as reduction in cell viability after 48 hrs by ATPlite-based luminescent assay; settings: K562, 48 h; procedure, shortened: as §1
TERT-RPE1 [25] = assay: Cytotoxicity against human RPE1 cells assessed as reduction in cell viability after 48 hrs by ATPlite-based luminescent assay; settings: RPE-1, 48 h; procedure, shortened: as §1
HepG2 [26] = assay: Induction of apoptosis in human HepG2 cells assessed as caspase 3/7 activity after 24 hrs by caspase-glo luminescent assay; format: cell-based; settings: HepG2, 24 h; procedure, shortened: as §2

Structure (SMILES) | IC50 (PC-3 [1]) [µM] | IC50 (HL-60 [2]) [µM] | MIC95 [3] [µM] | IC50 (TERT-RPE1 [4]) [µM] | MIC95 (Escherichia coli [5]) [µM] | MIC95 (Staphylococcus aureus [6]) [µM] | IC50 (BJ) [µM] | IC50 (PC-3 [7]) [µM] | MIC95 (Pseudomonas aeruginosa [8]) [µM] | IC50 (K562 [9]) [µM] | MIC95 [10] [µM] | MIC95 (Staphylococcus aureus [11]) [µM] | MIC95 (Staphylococcus aureus [12]) [µM] | MIC95 (Enterococcus sp. [13]) [µM] | IC50 (HepG2 [14]) [µM] | MIC95 (Enterococcus sp. [15]) [µM] | MIC95 (Klebsiella pneumoniae [16]) [µM] | IC50 (MCF7) [µM] | MIC95 (Klebsiella pneumoniae [17]) [µM] | MIC95 (Klebsiella pneumoniae [18]) [µM] | also measured
COc1ccc(C2=C(c3ccc(OC)c(OC)c3)C(CO)(CO)OC2=O)cc1 | > 40 | > 40 | 250 (≈ 96.6 µg/mL) | > 40 | > 500 | 500 (≈ 193 µg/mL) | > 40 | > 40 | > 500 | > 40 | 250 (≈ 96.6 µg/mL) | > 500 | > 500 | > 500 | > 40 | > 500 | > 500 | > 40 | > 500 | > 500 | MIC95 (Escherichia coli [19]): > 500 µM; MIC95 (Klebsiella pneumoniae [20]): > 500 µM; MIC95 (Pseudomonas aeruginosa [21]): > 500 µM; IC50 (HL-60 [22]): > 40 µM; MIC95 (Staphylococcus aureus [23]): 500 µM (≈ 193 µg/mL); IC50 (K562 [24]): > 40 µM; IC50 (TERT-RPE1 [25]): > 40 µM; IC50 (HepG2 [26]): > 40 µM
O=C1OCC(c2ccc(C(F)(F)F)cc2)=C1c1ccc(Br)cc1 | > 40 | > 40 | 125 (≈ 47.9 µg/mL) | > 40 | > 500 | 62.5 (≈ 23.9 µg/mL) | > 40 | > 40 | > 500 | > 40 | 125 (≈ 47.9 µg/mL) | 62.5 (≈ 23.9 µg/mL) | 62.5 (≈ 23.9 µg/mL) | > 500 | 11.4 | > 500 | > 500 | 6.37 | > 500 | > 500 | MIC95 (Escherichia coli [19]): > 500 µM; MIC95 (Klebsiella pneumoniae [20]): > 500 µM; MIC95 (Pseudomonas aeruginosa [21]): > 500 µM; IC50 (HL-60 [22]): > 40 µM; MIC95 (Staphylococcus aureus [23]): 62.5 µM (≈ 23.9 µg/mL); IC50 (K562 [24]): > 40 µM; IC50 (TERT-RPE1 [25]): 16.4 µM; IC50 (HepG2 [26]): > 40 µM
O=C1OCC(c2ccc(O)c(O)c2)=C1c1ccc(O)cc1 | > 40 | > 40 | 250 (≈ 71.1 µg/mL) | > 40 | > 500 | 250 (≈ 71.1 µg/mL) | > 40 | > 40 | > 500 | > 40 | 500 (≈ 142 µg/mL) | 250 (≈ 71.1 µg/mL) | 500 (≈ 142 µg/mL) | 500 (≈ 142 µg/mL) | > 40 | 500 (≈ 142 µg/mL) | > 500 | > 40 | > 500 | > 500 | MIC95 (Escherichia coli [19]): > 500 µM; MIC95 (Klebsiella pneumoniae [20]): > 500 µM; MIC95 (Pseudomonas aeruginosa [21]): > 500 µM; IC50 (HL-60 [22]): > 40 µM; MIC95 (Staphylococcus aureus [23]): 500 µM (≈ 142 µg/mL); IC50 (K562 [24]): 16.2 µM; IC50 (TERT-RPE1 [25]): > 40 µM; IC50 (HepG2 [26]): > 40 µM

Source: ChEMBL document CHEMBL4251593, “Nontoxic combretafuranone analogues with high in vitro antibacterial activity” (Eur J Med Chem, 2018)
